Laboratory results reported in ChEMBL document CHEMBL2203082, “Thiorhodamines containing amide and thioamide functionality as inhibitors of the ATP-binding cassette drug transporter P-glycoprotein (ABCB1)” (Bioorg Med Chem, 2012).

What was measured:
[1] = Ratio of permeability from apical to basal side of MDCK2 cells expressing MDR1 assessed as fraction of mass extracted by methanol wash at 5 uM in presence of LSN 335984 to permeability from apical to basal side of MDCK2 cells expressing MDR1 assessed as fraction of mass extracted by methanol wash at 5 uM in absence of LSN 335984; type: ADME, cell-based, Canis lupus familiaris; details: dog, mdck-ii
Summary of the method: (§1)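 MDCKII-MDR1 cells on Transwell polycarbonate filters (50,000 cells cm−2), used day 6. 5 μM compound added to donor chamber (AB or BA). Donor and receiver sampled after 1 h at 37 °C with nutation. Cell-associated fraction taken by methanol extraction of monolayer after AB flux. Quantified by LC-MS/MS. ±SD.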

[2] = Permeability from apical to basal side of MDCK2 cells expressing MDR1 assessed as fraction of mass extracted by methanol wash at 5 uM after 1 hr by LC-MS/MS analysis in presence of LSN 335984; type: ADME, cell-based, Canis lupus familiaris; details: dog, mdck-ii; summary of the method: as §1
[3] = Permeability from apical to basal side of MDCK2 cells expressing MDR1 assessed as fraction of mass extracted by methanol wash at 5 uM after 1 hr by LC-MS/MS analysis; type: ADME, cell-based, Canis lupus familiaris; details: dog, mdck-ii; summary of the method: as §1
[4] = Ratio of permeability from basal to apical side of MDCK2 cells expressing MDR1 in absence of LSN 335984 to permeability from basal to apical side of MDCK2 cells expressing MDR1 in presence of LSN 335984; type: ADME, cell-based, Canis lupus familiaris; details: dog, mdck-ii; summary of the method: as §1
[5] = Permeability from basal to apical side of MDCK2 cells expressing MDR1 at 5 uM after 1 hr by LC-MS/MS analysis; type: ADME, cell-based, Canis lupus familiaris, MDCK-II; details: dog, MDCK-MDR1; read-out: permeability; summary of the method: as §1
[6] = Permeability from apical to basal side of MDCK2 cells expressing MDR1 at 5 uM after 1 hr by LC-MS/MS analysis; type: ADME, cell-based, Canis lupus familiaris, MDCK-II; details: dog, MDCK-MDR1; read-out: permeability; summary of the method: as §1
[7] = n-Octanol-water partition coefficient, log P of the compound at pH 7.4 by shake flask method; type: physicochemical
P-gp (MDR1, ABCB1) [8] = target: T1, P-gp (MDR1, ABCB1) (Homo sapiens, UniProt P08183); assay: Inhibition of MDR1 transfected in MDCK2 cells assessed as increase in calcein AM uptake at 2.5*10^-5 M incubated for 30 mins prior to calcein AM influx measured after 20 mins by fluorimetric analysis relative to LSN 335984; type: cell-based, MDCK-II; details: dog, MDCK2 cells transfected with MDR1, probe calcein AM
T1 sequence (P08183 whole entry): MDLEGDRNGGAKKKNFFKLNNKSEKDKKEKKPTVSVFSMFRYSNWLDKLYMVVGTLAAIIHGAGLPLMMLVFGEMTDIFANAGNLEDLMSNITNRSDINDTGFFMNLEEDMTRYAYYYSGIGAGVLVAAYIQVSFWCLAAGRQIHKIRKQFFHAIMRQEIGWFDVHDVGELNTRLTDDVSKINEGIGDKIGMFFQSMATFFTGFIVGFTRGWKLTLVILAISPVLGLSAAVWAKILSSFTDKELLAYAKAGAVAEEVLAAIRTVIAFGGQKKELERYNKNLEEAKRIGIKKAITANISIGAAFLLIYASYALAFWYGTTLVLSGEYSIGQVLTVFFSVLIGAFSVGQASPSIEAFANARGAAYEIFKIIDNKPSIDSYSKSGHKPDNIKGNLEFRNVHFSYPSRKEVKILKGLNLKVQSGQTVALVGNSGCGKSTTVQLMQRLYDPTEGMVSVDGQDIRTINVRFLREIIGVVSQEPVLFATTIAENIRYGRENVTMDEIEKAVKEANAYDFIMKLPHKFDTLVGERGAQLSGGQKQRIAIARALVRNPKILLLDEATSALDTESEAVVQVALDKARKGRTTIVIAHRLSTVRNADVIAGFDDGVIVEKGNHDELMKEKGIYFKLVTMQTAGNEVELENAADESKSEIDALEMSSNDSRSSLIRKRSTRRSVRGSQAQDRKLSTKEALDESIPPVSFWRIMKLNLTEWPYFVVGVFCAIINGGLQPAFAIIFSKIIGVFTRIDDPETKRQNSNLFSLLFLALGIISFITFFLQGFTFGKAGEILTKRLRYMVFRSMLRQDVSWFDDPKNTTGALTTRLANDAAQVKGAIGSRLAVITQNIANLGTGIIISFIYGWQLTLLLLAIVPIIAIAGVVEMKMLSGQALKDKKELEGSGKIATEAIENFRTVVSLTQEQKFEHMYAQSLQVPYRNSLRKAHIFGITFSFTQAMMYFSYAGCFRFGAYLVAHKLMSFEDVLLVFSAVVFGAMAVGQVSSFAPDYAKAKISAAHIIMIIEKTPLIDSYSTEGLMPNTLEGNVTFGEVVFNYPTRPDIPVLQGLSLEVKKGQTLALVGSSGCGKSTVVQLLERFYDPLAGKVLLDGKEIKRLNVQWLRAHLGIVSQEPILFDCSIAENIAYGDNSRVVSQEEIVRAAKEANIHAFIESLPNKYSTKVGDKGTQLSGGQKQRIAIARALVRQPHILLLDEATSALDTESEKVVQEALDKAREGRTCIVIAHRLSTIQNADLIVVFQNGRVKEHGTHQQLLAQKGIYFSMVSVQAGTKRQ
Summary of the method: (§2)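 MDCKII-MDR1 cells (passage 16-42) seeded 40,000 cells/well, used day 4. Washed with DPBS plus 10−2 M Hepes pH 7.4, then incubated 30 min at 37 °C with compound in this buffer with 4.3 mg mL−1 BSA. Compound solution then replaced with one also holding 0.5 μg mL−1 calcein AM, 20 min more.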

P-gp (MDR1, ABCB1) [9] = target: T1, P-gp (MDR1, ABCB1); assay: Inhibition of MDR1 transfected in MDCK2 cells assessed as increase in calcein AM uptake at 5*10^-6 M incubated for 30 mins prior to calcein AM influx measured after 20 mins by fluorimetric analysis relative to LSN 335984; type: cell-based, MDCK-II; details: dog, MDCK2 cells transfected with MDR1, probe calcein AM; summary of the method: as §2
[10] = target: T2, ATP-dependent translocase ABCB1 (Homo sapiens, UniProt P08183); assay: Inhibition of MDR1 transfected in MDCK2 cells assessed as increase in calcein AM uptake incubated for 30 mins prior to calcein AM influx measured after 20 mins by fluorimetric analysis; type: cell-based, MDCK-II
T2 sequence (P08183 whole entry): as above

[11] = target: P-gp (ABCB1) ATPase activity (Homo sapiens, UniProt P08183); assay: Binding affinity to human His10-tagged P-gp expressed in BHK cells assessed as induction of ATPase activity measured as inorganic phosphate release by spectrophotometric analysis relative to control; type: cell-based; details: read-out: FC
Sequence of P-gp (ABCB1) ATPase activity (P08183 whole entry): as above

[12] = target: T2, ATP-dependent translocase ABCB1; assay: Inhibition of MDR1 transfected in MDCK2 cells assessed as inhibition of [3H]vinblastine efflux incubated for 30 mins prior to [3H]vinblastine addition by scintillation counting; type: cell-based, MDCK-II
Summary of the method: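 Transwell MDCKII-MDR1 monolayers on day 6, rinsed 10 min in DPBSH at 37 °C. Conditioned with compound at 1 × 10−10 to 1 × 10−5 M in BSA/DPBSH. [3H]-vinblastine added to the basolateral side. Apical buffer replaced every 10 min, and apical [3H] counted by scintillation. IC50 calculated from the curve.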

[13] = target: T2, ATP-dependent translocase ABCB1; assay: Inhibition of human His10-tagged P-gp ATPase activity expressed in BHK cells assessed as verapamil-induced inorganic phosphate release incubated for 15 mins prior to verapamil addition by spectrophotometric analysis; type: cell-based
Summary of the method: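 P-gp-His10 stably expressed in BHK cells, Ni-chelate purified and mixed 1:1 with 10 mg/ml sheep brain phosphatidylethanolamine. Pre-incubated with compound 15 min at 20 °C. […] Released inorganic phosphate measured.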

## CCN(CC)C(=S)c1ccc(-c2c3ccc(=[N+](C)C)cc-3sc3cc(N(C)C)ccc23)s1.F[P-](F)(F)(F)(F)F
[1]
  Ratio: 5.1
[2]
  permeability: 56%
[3]
  permeability: 11%
[4]
  Ratio: 41
[5]
  Papp B→A at 1 h, 5 µM: 210 nm/s
[6]
  Papp A→B at 1 h, 5 µM: ≤ 1 nm/s
[7]
  logD: 1.2
P-gp (MDR1, ABCB1) [8]
  inhibition at 20 min, 25 µM: 3%
P-gp (MDR1, ABCB1) [9]
  inhibition at 20 min, 5 µM: 0%
[10]
  IC50: 14 µM
[11]
  fold induction: 12.1

## CN(C)c1ccc2c(-c3ccc(C(=O)N4CCCCC4)s3)c3ccc(=[N+](C)C)cc-3sc2c1
[7]
  logD: 1.5

## CCN(CC)C(=O)c1ccc(-c2c3ccc(=[N+](C)C)cc-3sc3c4c5c(cc23)CCCN5CCC4)s1.F[P-](F)(F)(F)(F)F
[1]
  Ratio: 4.8
[2]
  permeability: 28%
[3]
  permeability: 5.8%
[4]
  Ratio: 12
[5]
  Papp B→A at 1 h, 5 µM: 210 nm/s
[6]
  Papp A→B at 1 h, 5 µM: ≤ 1 nm/s
[7]
  logD: 1.9
P-gp (MDR1, ABCB1) [8]
  inhibition at 20 min, 25 µM: 41%
P-gp (MDR1, ABCB1) [9]
  inhibition at 20 min, 5 µM: 0%
[10]
  IC50: 10 µM
[11]
  fold induction: 5.6

## CCN(CC)C(=S)c1ccc(-c2c3ccc(=[N+](C)C)cc-3sc3c4c5c(cc23)CCCN5CCC4)s1.F[P-](F)(F)(F)(F)F
[1]
  Ratio: 1.8
[2]
  permeability: 45%
[3]
  permeability: 25%
[4]
  Ratio: 24
[5]
  Papp B→A at 1 h, 5 µM: 65 nm/s
[6]
  Papp A→B at 1 h, 5 µM: ≤ 1 nm/s
[7]
  logD: 1.7
P-gp (MDR1, ABCB1) [8]
  inhibition at 20 min, 25 µM: 41%
P-gp (MDR1, ABCB1) [9]
  inhibition at 20 min, 5 µM: 0%
[10]
  IC50: 9.6 µM
[11]
  fold induction: 4.6

## C[N+](C)=c1ccc2c(-c3ccc(C(=O)N4CCCCC4)s3)c3cc4c5c(c3sc-2c1)CCCN5CCC4.F[P-](F)(F)(F)(F)F
[1]
  Ratio: 6.1
[2]
  permeability: 42%
[3]
  permeability: 6.9%
[4]
  Ratio: 27
[5]
  Papp B→A at 1 h, 5 µM: 220 nm/s
[6]
  Papp A→B at 1 h, 5 µM: ≤ 1 nm/s
[7]
  logD: 1.4
P-gp (MDR1, ABCB1) [8]
  inhibition at 20 min, 25 µM: 41%
P-gp (MDR1, ABCB1) [9]
  inhibition at 20 min, 5 µM: 0%
[10]
  IC50: 56 µM
[11]
  fold induction: 4.1

## CCN(CC)C(=O)c1ccc(-c2c3ccc(=[N+](C)C)cc-3sc3cc4c(cc23)C(C)(C)CCN4C)s1.F[P-](F)(F)(F)(F)F
[1]
  Ratio: 3.3
[2]
  permeability: 33%
[3]
  permeability: 10%
[4]
  Ratio: 14
[5]
  Papp B→A at 1 h, 5 µM: 370 nm/s
[6]
  Papp A→B at 1 h, 5 µM: ≤ 1 nm/s
[7]
  logD: 1.4
[12]
  IC50: 8 µM
P-gp (MDR1, ABCB1) [8]
  inhibition at 20 min, 25 µM: 64%
P-gp (MDR1, ABCB1) [9]
  inhibition at 20 min, 5 µM: 0%
[10]
  IC50: 7.1 µM
[11]
  fold induction: 4.7

## CCN(CC)C(=S)c1ccc(-c2c3ccc(=[N+](C)C)cc-3sc3cc4c(cc23)C(C)(C)CCN4C)s1.F[P-](F)(F)(F)(F)F
[1]
  Ratio: 1.2
[2]
  permeability: 64%
[3]
  permeability: 52%
[4]
  Ratio: 69
[5]
  Papp B→A at 1 h, 5 µM: 69 nm/s
[6]
  Papp A→B at 1 h, 5 µM: ≤ 1 nm/s
[7]
  logD: 2.7
[12]
  IC50: 8.7 µM
P-gp (MDR1, ABCB1) [8]
  inhibition at 20 min, 25 µM: 64%
P-gp (MDR1, ABCB1) [9]
  inhibition at 20 min, 5 µM: 0%
[10]
  IC50: 8.8 µM
[11]
  fold induction: 4.3

## CN1CCC(C)(C)c2cc3c(-c4ccc(C(=O)N5CCCCC5)s4)c4ccc(=[N+](C)C)cc-4sc3cc21.F[P-](F)(F)(F)(F)F
[1]
  Ratio: 5.2
[2]
  permeability: 45%
[3]
  permeability: 8.6%
[4]
  Ratio: 31
[5]
  Papp B→A at 1 h, 5 µM: 230 nm/s
[6]
  Papp A→B at 1 h, 5 µM: ≤ 1 nm/s
[7]
  logD: 1.7
[12]
  IC50: 5.6 µM
P-gp (MDR1, ABCB1) [8]
  inhibition at 20 min, 25 µM: 64%
P-gp (MDR1, ABCB1) [9]
  inhibition at 20 min, 5 µM: 0%
[10]
  IC50: 13 µM
[13]
  IC50: 1.1 µM
[11]
  fold induction: < 2

## CN1CCC(C)(C)c2cc3c(-c4ccc(C(=S)N5CCCCC5)s4)c4ccc(=[N+](C)C)cc-4sc3cc21.F[P-](F)(F)(F)(F)F
[1]
  Ratio: 1.8
[2]
  permeability: 62%
[3]
  permeability: 34%
[4]
  Ratio: 170
[5]
  Papp B→A at 1 h, 5 µM: 34 nm/s
[6]
  Papp A→B at 1 h, 5 µM: ≤ 1 nm/s
[7]
  logD: 2.6
[12]
  IC50: 8.9 µM
P-gp (MDR1, ABCB1) [8]
  inhibition at 20 min, 25 µM: 64%
P-gp (MDR1, ABCB1) [9]
  inhibition at 20 min, 5 µM: 0%
[10]
  IC50: 9.3 µM
[13]
  IC50: 1.7 µM
[11]
  fold induction: < 2

## C[N+](C)=c1ccc2c(-c3ccc(C(=S)N4CCCCC4)s3)c3cc4c5c(c3sc-2c1)CCCN5CCC4.F[P-](F)(F)(F)(F)F
[2]
  permeability: 64%
[3]
  permeability: 31%
[5]
  Papp B→A at 1 h, 5 µM: 83 nm/s
[6]
  Papp A→B at 1 h, 5 µM: ≤ 1 nm/s
P-gp (MDR1, ABCB1) [8]
  inhibition at 20 min, 25 µM: 41%
P-gp (MDR1, ABCB1) [9]
  inhibition at 20 min, 5 µM: 0%

## CCN(CC)C(=O)c1ccc(-c2c3ccc(=[N+](C)C)cc-3sc3cc(N(C)C)ccc23)s1
[7]
  logD: 1.2
